Experimental data taken from ChEMBL document CHEMBL4261550, “Triazolopyrimidines identified as reversible myeloperoxidase inhibitors” (Medchemcomm, 2017).

Experiments:
[1] = target: Lactoperoxidase (Homo sapiens, UniProt P22079); assay: (§1) Inhibition of recombinant human LPO isoform-1 (26 to 712 residues) expressed in baculovirus infected insect cells assessed as reduction in H2O2-catalyzed 3,5-iodo tyrosine formation using 3-iodotyrosine and potassium iodide preincubated for 10 mins followed by 3,5-iodo tyrosine/potassium iodide/H2O2 addition and measured after 15 mins
In short: (§2)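 LPO isoform 1 residues 26–712, baculovirus/T. ni expressed, purified by cation exchange, hydrophobic interaction and size exclusion; 2.0 nM in 100 mM KPi pH 7.4, 10 min rt preincubation with inhibitor; then 400 μM KI/240 μM 3-iodotyrosine mix and 20 μM H2O2 (added solutions); 3,5-iodotyrosine formation monitored.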

[2] = Plasma concentration in PMA-stimulated C57BL6 mouse neutrophil degranulation model at 30 mg/kg, po after 20 mins; assay type: ADME, organism-based
[3] = target: T1, Thyroid peroxidase (Homo sapiens, UniProt P07202); assay: as §1, with “C-terminal His6-tagged TPO (15” for “LPO isoform-1 (26”, “839” for “712”
T1 sequence (P07202 whole entry): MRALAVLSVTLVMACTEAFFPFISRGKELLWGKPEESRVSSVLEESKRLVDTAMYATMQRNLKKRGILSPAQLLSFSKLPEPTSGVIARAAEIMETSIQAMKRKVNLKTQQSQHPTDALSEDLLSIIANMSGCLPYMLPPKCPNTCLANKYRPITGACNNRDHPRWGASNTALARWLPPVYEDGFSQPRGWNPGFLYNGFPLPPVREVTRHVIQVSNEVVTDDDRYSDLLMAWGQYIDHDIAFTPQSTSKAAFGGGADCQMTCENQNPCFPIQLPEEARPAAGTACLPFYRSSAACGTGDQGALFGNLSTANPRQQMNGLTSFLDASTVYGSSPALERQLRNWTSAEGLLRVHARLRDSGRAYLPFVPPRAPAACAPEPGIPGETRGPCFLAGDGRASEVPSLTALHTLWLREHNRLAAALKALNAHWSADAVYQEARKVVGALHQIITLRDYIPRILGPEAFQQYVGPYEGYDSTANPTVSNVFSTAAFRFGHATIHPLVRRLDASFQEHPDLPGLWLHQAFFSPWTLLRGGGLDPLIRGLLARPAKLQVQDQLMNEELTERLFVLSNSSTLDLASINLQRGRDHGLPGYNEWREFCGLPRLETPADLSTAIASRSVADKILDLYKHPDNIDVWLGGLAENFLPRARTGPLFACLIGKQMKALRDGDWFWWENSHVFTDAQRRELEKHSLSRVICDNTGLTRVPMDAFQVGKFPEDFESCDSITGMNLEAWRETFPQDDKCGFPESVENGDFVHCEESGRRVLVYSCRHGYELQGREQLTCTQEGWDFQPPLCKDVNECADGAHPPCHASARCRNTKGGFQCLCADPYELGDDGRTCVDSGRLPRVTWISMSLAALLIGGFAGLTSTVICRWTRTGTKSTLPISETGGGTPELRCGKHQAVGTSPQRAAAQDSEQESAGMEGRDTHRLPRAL
In short: as §2, with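 “TPO” for “LPO isoform 1”, “15–839 with C-terminal His6,” for “26–712,”, “Ni affinity, anion exchange” for “cation exchange, hydrophobic interaction”, “4.0” for “2.0”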

[4] = target: MPO, mouse (Mus musculus, UniProt P11247); assay: Inhibition of mouse C-terminal His10 tagged MPO (Met16 to Thr718 residues) assessed as reduction in enzyme-mediated chlorination by measuring reduction in HOCl formation preincubated for 10 mins followed by H2O2/NaCl addition and measured at 30 secs time interval for 5 mins by APF dye based fluorescence assay
[5] = target: T2, Myeloperoxidase (Homo sapiens, UniProt P05164); assay: Inhibition of human MPO assessed as reduction in enzyme-mediated chlorination by measuring reduction in HOCl formation in presence of H2O2/NaCl measured at 30 secs time interval for 5 mins by APF dye based fluorescence assay
T2 sequence (P05164 whole entry): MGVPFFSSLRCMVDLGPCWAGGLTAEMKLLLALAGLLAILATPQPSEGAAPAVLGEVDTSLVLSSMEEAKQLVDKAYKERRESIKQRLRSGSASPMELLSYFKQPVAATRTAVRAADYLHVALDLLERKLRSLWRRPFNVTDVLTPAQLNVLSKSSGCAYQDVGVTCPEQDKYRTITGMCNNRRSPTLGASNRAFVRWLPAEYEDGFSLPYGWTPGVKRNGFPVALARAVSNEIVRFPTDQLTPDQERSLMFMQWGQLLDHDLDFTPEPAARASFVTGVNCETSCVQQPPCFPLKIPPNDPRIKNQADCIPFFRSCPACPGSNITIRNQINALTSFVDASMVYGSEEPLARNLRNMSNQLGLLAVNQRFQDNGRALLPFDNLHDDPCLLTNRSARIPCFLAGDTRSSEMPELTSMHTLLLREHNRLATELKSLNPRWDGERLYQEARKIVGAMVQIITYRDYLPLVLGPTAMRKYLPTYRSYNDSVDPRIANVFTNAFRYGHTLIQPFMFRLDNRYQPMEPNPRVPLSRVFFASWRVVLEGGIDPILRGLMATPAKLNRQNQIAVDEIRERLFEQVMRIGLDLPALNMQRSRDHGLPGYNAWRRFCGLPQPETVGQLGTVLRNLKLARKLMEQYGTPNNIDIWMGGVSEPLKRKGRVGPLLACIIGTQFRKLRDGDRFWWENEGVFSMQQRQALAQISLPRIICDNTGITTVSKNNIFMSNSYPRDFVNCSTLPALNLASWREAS

[6] = target: T2, Myeloperoxidase; assay: Inhibition of MPO in human neutrophils assessed as reduction in PMA-stimulated HOCl production incubated for 3 mins and measured for 25 mins by luminol reagent based luminescence assay
In short: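 Neutrophils from healthy donors isolated by dextran sedimentation then Ficoll-Paque, resuspended in HBSS; 1.106 cells/mL stimulated with 100 nM PMA; inhibitor 22 μM down to 1 nM (1:3, 10 doses) in 10% ethanol/50% PEG/40% water, 3 min at rt; luminol 100 μM final, read 25 min at 37 °C; rate taken from initial linear region.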

[7] = target: T3, Cytochrome P450 2B6 (Homo sapiens, UniProt P20813); assay: Inhibition of CYP2B6 (unknown origin); assay type: ADME
T3 sequence (P20813 whole entry): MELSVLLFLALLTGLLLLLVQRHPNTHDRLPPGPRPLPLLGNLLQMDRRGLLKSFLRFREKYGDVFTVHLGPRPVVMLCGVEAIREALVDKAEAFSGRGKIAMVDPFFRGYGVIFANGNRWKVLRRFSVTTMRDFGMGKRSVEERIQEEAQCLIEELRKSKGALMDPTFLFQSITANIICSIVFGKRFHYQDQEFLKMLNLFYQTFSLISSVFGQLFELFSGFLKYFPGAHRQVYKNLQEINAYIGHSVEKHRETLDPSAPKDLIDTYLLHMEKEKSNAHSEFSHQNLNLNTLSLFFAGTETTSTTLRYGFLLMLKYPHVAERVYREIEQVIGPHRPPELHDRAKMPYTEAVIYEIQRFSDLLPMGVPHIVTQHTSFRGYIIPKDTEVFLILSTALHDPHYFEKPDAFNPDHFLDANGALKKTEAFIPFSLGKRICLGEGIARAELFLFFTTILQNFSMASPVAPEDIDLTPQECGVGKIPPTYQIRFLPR

Chain of MPO, mouse (P11247 whole entry, looked up): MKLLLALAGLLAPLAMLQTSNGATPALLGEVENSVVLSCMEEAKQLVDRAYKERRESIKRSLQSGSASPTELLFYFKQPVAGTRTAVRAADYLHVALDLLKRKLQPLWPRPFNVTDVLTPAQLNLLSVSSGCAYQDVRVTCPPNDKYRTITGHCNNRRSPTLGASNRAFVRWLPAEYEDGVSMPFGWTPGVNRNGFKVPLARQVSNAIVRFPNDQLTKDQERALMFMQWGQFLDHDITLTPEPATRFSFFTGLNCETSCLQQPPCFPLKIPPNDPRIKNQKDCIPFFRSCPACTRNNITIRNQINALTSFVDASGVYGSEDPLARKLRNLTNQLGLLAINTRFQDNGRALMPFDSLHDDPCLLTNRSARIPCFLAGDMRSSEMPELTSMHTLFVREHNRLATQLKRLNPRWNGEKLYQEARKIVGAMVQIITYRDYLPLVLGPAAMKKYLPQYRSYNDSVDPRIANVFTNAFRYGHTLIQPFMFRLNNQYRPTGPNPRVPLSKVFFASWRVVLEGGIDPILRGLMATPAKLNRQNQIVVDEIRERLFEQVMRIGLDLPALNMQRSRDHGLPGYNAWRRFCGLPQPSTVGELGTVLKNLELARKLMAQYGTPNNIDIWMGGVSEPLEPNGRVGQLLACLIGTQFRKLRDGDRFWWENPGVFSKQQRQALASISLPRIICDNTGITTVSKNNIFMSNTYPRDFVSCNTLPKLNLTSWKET
Chain of Lactoperoxidase (P22079 whole entry, the tested form may be a part, canonical isoform): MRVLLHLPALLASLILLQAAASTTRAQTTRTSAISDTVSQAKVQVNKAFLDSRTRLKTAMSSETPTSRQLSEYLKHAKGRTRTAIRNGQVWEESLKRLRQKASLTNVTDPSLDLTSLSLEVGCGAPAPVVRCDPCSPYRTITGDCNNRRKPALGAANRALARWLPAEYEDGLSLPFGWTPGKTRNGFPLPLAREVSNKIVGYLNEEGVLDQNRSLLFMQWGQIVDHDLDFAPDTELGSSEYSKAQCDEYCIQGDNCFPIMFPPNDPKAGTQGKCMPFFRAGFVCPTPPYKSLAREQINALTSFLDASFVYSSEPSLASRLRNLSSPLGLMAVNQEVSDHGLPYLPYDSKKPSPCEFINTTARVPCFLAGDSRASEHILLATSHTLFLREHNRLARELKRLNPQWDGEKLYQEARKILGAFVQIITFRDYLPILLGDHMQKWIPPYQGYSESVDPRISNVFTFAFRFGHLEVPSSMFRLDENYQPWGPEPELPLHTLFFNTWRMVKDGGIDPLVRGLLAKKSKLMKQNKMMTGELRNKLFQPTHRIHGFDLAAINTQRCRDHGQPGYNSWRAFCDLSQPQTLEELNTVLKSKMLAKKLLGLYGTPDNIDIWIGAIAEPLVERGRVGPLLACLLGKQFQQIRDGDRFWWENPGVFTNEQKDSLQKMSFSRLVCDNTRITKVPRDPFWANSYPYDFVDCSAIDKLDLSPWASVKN

IC50 [1] | concentration at 20 min [2] | IC50 [3] | IC50 [4] | IC50 [5] | IC50 [6] | IC50 [7] | SMILES
> 30000 nM | 180 µM | > 30000 nM | 81 nM | 84 nM | 5000 nM | – | Nc1nc(OCc2ccccc2)c2[nH]nnc2n1
13000 nM | – | 6000 nM | 230 nM | 320 nM | 1700 nM | < 100 nM | Nc1ccc(Oc2cc(Cl)c(Cl)cc2Cl)cn1
